Assay results: ChEMBL document CHEMBL4699542, “Design and synthesis of novel methoxypyridine-derived gamma-secretase modulators” (Bioorg Med Chem, 2020)
Values after ≈ are worked out from the molar mass of the structure shown. Active and inactive are the calls of the source. The calls are words filed in the database; no cut-off is given here.

Tests used:
[1] = Kinetic aqueous solubility of the compound in pH 7.4 PBS buffer by UV/Visible absorbance analysis; format: physicochemical; details: read-out: Kinetic_solubility
Method in brief: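 Kinetic solubility determined in PBS at pH 7.4 by UV/Vis absorbance, reported in μM.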

Gamma-secretase [2] = test: Modulation of gamma secretase in human SH-SY5Y cells overexpressing wild type APP751 assessed as inhibition of amyloid beta (35 to 42 residues) formation incubated for overnight by ELISA; format: cell-based
Method in brief: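 SHSY5Y-APP751 cells plated at 75K/well and incubated overnight at 37 °C, then treated 24 h over 10 concentrations ([…]–10 μM, 1:3.16 steps, in duplicate). Medium Aβ42 measured by sandwich ELISA (Aβ35–42 capture, AP-conjugated Aβ1–12 detection, CDP-Star luminescence) against an Aβ42 standard curve.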

Gamma-secretase [3] = test: Modulation of gamma secretase in human SH-SY5Y cells overexpressing wild type APP751 assessed as effect on amyloid beta38 level by meso scale discovery; format: cell-based
Gamma-secretase [4] = test: Modulation of gamma secretase in human SH-SY5Y cells overexpressing wild type APP751 assessed as effect on amyloid beta40 level by meso scale discovery; format: cell-based
Gamma-secretase [5] = test: Modulation of gamma secretase in human SH-SY5Y cells overexpressing wild type APP751 assessed as effect on amyloid beta42 level by meso scale discovery; format: cell-based
[6] = molecular target: Gamma-secretase (Homo sapiens) (UniProt Q96BI3+Q9NZ42+Q8WW43+P49768+Q92542+P49810); test: Modulation of gamma secretase in human SH-SY5Y cells overexpressing wild type APP751 assessed as effect on total amyloid beta level by meso scale discovery; format: cell-based
Method in brief: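 SHSY5Y cells stably overexpressing wild-type human APP751 treated with the compound over a concentration range. Aβ38, Aβ40, Aβ42 and total Aβ in the medium measured by MSD triplex immunoassay (4G8 detection, 2 h at room temperature). Concentrations back-fitted from standard curves.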

[7] = Metabolic stability in human liver microsomes assessed as parent compound remaining at 1 uM incubated for 30 mins; format: ADME, Microsome; details: microsomes, 0.5 h, 1 µM
Method in brief: (§1)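 Test compound at 1 μM incubated 30 min with human, rat or mouse liver microsomes (1 mg/mL); parent remaining expressed as %.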

[8] = Metabolic stability in rat liver microsomes assessed as parent compound remaining at 1 uM incubated for 30 mins; format: ADME, Microsome; details: 0.5 h; method in brief: as §1
[9] = Metabolic stability in mouse liver microsomes assessed as parent compound remaining at 1 uM incubated for 30 mins; format: ADME, Microsome; details: 0.5 h; method in brief: as §1
Cytochrome P450 3A4 = Cytochrome P450 3A4 (Homo sapiens, UniProt P08684); test: Inhibition of recombinant CYP3A4 (unknown origin) by fluorescence-based assay; format: ADME
Cytochrome P450 3A4, sequence (P08684 whole entry): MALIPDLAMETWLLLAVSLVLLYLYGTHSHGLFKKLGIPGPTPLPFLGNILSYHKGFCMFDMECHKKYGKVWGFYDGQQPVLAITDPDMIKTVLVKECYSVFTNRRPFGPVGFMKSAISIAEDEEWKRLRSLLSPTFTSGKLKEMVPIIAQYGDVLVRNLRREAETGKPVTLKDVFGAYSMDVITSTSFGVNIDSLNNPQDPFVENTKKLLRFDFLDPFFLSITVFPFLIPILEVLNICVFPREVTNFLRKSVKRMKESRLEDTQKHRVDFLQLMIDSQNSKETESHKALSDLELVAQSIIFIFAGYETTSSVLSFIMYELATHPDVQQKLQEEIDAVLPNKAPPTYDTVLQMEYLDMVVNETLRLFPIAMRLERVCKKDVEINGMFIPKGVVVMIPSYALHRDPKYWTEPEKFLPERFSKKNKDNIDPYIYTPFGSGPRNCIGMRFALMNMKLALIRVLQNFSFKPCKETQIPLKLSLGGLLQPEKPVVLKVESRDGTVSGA

Cytochrome P450 1A2 = molecular target: T1, Cytochrome P450 1A2 (Homo sapiens, UniProt P05177); test: Inhibition of recombinant CYP1A2 (unknown origin) by fluorescence-based assay; format: ADME
T1 sequence (P05177 whole entry): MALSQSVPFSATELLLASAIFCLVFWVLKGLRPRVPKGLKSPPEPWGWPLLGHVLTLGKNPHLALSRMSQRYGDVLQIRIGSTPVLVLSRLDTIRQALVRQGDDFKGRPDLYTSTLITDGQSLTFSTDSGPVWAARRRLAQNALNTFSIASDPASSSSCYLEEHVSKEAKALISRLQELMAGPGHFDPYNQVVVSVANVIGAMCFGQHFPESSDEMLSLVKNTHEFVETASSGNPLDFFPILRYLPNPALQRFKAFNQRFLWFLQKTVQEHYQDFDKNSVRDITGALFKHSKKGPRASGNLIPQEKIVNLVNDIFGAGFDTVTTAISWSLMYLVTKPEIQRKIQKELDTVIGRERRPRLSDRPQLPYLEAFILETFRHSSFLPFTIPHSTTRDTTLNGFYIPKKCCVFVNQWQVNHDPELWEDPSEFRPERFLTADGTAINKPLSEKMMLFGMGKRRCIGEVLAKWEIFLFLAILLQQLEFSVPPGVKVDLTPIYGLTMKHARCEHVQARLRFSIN
Method in brief: (§2)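 Recombinant CYP isoforms (five tested) screened for inhibition in fluorescence-based assays; IC50 in μM.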

Cytochrome P450 2C9 = Cytochrome P450 2C9 (Homo sapiens, UniProt P11712); test: Inhibition of recombinant CYP2C9 (unknown origin) by fluorescence-based assay; format: ADME; method in brief: as §2
Cytochrome P450 2C9, sequence (P11712 whole entry): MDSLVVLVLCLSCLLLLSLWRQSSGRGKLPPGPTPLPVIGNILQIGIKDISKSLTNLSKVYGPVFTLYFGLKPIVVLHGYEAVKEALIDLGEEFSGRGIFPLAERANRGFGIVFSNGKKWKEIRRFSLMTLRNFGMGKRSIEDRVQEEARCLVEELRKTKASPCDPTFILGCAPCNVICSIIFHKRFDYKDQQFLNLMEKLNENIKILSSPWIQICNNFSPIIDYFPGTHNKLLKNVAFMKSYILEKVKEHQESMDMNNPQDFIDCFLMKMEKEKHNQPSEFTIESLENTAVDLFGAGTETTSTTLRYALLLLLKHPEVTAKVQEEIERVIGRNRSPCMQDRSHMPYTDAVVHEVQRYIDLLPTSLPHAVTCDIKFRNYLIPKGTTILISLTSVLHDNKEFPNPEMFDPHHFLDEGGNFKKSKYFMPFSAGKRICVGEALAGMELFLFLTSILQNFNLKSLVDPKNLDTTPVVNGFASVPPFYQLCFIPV

Cytochrome P450 2C19 = Cytochrome P450 2C19 (Homo sapiens, UniProt P33261); test: Inhibition of recombinant CYP2C19 (unknown origin) by fluorescence-based assay; format: ADME; method in brief: as §2
Cytochrome P450 2C19, sequence (P33261 whole entry): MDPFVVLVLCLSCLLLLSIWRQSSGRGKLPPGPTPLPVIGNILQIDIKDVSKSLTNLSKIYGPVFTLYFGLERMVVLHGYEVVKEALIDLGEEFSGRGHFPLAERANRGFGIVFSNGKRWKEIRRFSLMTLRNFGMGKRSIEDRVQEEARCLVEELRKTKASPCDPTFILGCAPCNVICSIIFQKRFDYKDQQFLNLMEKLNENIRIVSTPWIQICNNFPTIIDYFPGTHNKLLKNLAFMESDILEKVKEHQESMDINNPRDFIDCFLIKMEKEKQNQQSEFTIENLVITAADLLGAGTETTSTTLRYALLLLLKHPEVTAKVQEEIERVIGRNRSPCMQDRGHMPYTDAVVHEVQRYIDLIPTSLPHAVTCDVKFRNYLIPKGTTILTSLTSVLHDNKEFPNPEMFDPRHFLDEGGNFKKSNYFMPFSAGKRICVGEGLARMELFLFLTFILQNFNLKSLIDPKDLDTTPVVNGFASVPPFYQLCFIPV

Cytochrome P450 2D6 = Cytochrome P450 2D6 (Homo sapiens, UniProt P10635); test: Inhibition of recombinant CYP2D6 (unknown origin) by fluorescence-based assay; format: ADME; method in brief: as §2
Cytochrome P450 2D6, sequence (P10635 whole entry): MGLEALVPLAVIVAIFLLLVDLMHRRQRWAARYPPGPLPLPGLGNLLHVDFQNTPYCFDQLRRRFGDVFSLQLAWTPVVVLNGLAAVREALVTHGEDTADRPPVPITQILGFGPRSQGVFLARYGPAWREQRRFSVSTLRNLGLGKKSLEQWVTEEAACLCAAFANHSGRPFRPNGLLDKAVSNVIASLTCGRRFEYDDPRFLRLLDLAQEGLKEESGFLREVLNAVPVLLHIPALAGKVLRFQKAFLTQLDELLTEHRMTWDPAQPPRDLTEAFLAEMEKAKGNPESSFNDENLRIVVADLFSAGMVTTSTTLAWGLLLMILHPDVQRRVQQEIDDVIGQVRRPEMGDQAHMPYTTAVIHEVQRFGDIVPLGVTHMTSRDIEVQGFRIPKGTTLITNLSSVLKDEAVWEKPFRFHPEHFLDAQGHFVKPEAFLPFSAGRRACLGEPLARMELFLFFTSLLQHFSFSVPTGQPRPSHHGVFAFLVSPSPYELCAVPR

[10] = molecular target: Voltage-gated inwardly rectifying potassium channel KCNH2 (Homo sapiens, UniProt Q12809); test: Inhibition of human ERG expressed in HEK293 cells by patch clamp assay; format: cell-based
Voltage-gated inwardly rectifying potassium channel KCNH2, sequence (Q12809 whole entry): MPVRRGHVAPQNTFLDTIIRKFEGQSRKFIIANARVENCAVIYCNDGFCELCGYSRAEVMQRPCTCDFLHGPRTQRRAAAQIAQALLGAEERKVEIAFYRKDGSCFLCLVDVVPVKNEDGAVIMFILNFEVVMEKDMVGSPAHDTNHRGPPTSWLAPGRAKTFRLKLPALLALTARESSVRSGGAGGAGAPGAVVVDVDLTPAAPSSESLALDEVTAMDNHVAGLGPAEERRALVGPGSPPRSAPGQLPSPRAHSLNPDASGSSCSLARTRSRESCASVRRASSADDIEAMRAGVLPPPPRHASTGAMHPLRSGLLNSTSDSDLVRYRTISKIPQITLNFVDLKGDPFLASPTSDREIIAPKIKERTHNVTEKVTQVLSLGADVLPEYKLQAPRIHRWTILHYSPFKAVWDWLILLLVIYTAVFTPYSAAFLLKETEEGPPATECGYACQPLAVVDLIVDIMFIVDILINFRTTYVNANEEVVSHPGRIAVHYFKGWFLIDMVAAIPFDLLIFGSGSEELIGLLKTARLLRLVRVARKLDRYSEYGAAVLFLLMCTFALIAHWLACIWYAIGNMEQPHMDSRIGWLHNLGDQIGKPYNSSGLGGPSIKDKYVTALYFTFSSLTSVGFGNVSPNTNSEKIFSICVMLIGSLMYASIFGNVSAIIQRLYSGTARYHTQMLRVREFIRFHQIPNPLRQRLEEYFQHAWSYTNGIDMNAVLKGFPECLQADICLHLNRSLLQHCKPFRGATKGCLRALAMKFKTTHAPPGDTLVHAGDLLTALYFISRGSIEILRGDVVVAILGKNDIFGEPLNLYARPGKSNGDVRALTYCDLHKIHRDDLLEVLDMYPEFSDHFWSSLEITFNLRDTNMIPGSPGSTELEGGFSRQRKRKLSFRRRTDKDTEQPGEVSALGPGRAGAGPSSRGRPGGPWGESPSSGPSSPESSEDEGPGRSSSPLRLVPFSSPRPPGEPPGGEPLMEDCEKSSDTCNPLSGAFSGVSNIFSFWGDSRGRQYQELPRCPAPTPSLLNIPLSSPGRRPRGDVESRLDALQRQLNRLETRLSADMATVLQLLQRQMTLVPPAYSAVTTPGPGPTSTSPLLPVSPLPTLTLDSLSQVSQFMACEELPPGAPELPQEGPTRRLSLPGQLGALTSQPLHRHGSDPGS

[11] = Protein binding in plasma (unknown origin); format: ADME, cell-free
[12] = Cmax in CD-1 mouse at 1 mg/kg, iv administered as single dose measured up to 24 hrs; format: ADME, organism-based; set-up: route intravenous, dose 1 mg/kg, time <=24; details: in vivo
Method in brief: (§3)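 Male CD-1 mice, 6–8 weeks old, single dose by tail vein (1 mg/kg, 3% NMP/45% PEG300/12% ethanol/40% water) or oral gavage (5 mg/kg, 5% NMP/95% PEG300). Retro-orbital plasma sampled 0.083 (iv only) to 24 h, n=3/timepoint, and analysed by HPLC/MS/MS. Non-compartmental analysis. Half-life taken from the terminal phase using ≥3 non-zero points after Tmax.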

[13] = Tmax in CD-1 mouse at 1 mg/kg, iv administered as single dose measured up to 24 hrs; format: ADME, organism-based; details: in vivo
Method in brief: (§4)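 Male CD-1 mice, 6–8 weeks old, single tail-vein dose in 3% NMP/45% PEG300/12% ethanol/40% sterile water. Retro-orbital plasma (K3EDTA) taken at 0.083, 0.25, 0.5, 1, 2, 4, 8 and 24 h, n=3/timepoint, analysed by HPLC/MS/MS. Non-compartmental analysis (Model 201, uniform weighting); Tmax read directly from the data.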

[14] = Half life in CD-1 mouse at 1 mg/kg, iv administered as single dose measured up to 24 hrs; format: ADME, organism-based; details: mouse, in vivo, 1 mg/kg, 24 h; method in brief: as §3
[15] = AUClast in CD-1 mouse at 1 mg/kg, iv administered as single dose measured up to 24 hrs; format: ADME, organism-based; set-up: route intravenous, dose 1 mg/kg, time <=24; details: in vivo; method in brief: as §3
[16] = AUC infinity in CD-1 mouse at 1 mg/kg, iv administered as single dose measured up to 24 hrs; format: ADME, organism-based; set-up: route intravenous, dose 1 mg/kg, time <=24; details: in vivo; method in brief: as §3
[17] = Volume of distribution at steady state in CD-1 mouse at 1 mg/kg, iv administered as single dose measured up to 24 hrs; format: ADME, organism-based; details: in vivo; method in brief: as §4
[18] = Bioavailability in CD-1 mouse at 1 mg/kg, iv administered as single dose measured up to 24 hrs; format: ADME, organism-based; details: in vivo
Method in brief: (§5)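 CD-1 mouse PK after single iv (1 mg/kg) and oral gavage (5 mg/kg) dosing, with plasma sampled to 24 h (n=3/timepoint) and measured by HPLC/MS/MS. F(%) = (AUC0-inf po × Dose iv)/(AUC0-inf iv × Dose po) × 100.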

[19] = Ratio of drug concentration in CD-1 mouse brain to plasma at 5 mg/kg, po measured after 1 hr; format: ADME, organism-based
Method in brief: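 Male CD-1 mice dosed once iv (1 mg/kg) or by oral gavage (5 mg/kg). Brain and plasma collected 1 h post dose (n=3/timepoint). Drug levels by HPLC/MS/MS; brain/plasma ratio calculated from these levels.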

[20] = Cmax in CD-1 mouse at 5 mg/kg, po administered as single dose measured up to 24 hrs; format: ADME, organism-based; set-up: route oral, dose 5 mg/kg, time <=24; details: in vivo; method in brief: as §3
[21] = Tmax in CD-1 mouse at 5 mg/kg, po administered as single dose measured up to 24 hrs; format: ADME, organism-based; details: in vivo
Method in brief: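 Male CD-1 mice, 6–8 weeks old, single oral gavage dose in 5% NMP/95% PEG300. Plasma (K3EDTA, retro-orbital, under isoflurane) taken at 0.25, 0.5, 1, 2, 4, 8 and 24 h, n=3/timepoint, analysed by HPLC/MS/MS. Non-compartmental extravascular analysis (Model 200); Tmax taken directly from the data.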

[22] = AUClast in CD-1 mouse at 5 mg/kg, po administered as single dose measured up to 24 hrs; format: ADME, organism-based; set-up: route oral, dose 5 mg/kg, time <=24; details: in vivo; method in brief: as §3
[23] = AUC infinity in CD-1 mouse at 5 mg/kg, po administered as single dose measured up to 24 hrs; format: ADME, organism-based; set-up: route oral, dose 5 mg/kg, time <=24; details: in vivo; method in brief: as §3
[24] = Oral bioavailability in CD-1 mouse at 5 mg/kg administered as single dose measured up to 24 hrs; format: ADME, organism-based; details: in vivo; method in brief: as §5
[25] = Ratio of drug concentration in CD-1 mouse brain to plasma at 1 mg/kg, iv measured after 1 hr
Gamma-secretase [26] = test: Inhibition of gamma secretase in human H4 cells overexpressing APP751 transfected with Myc-tagged Notch at 1 to 10 uM incubated for 24 hrs in presence of NICD by Western blot analysis; details: h4, 24 h
Gamma-secretase [27] = test: Inhibition of gamma secretase in human H4 cells overexpressing APP751 transfected with Myc-tagged Notch assessed as accumulation of Notch substrate at 100 to 300 nM incubated for 24 hrs by Western blot analysis; format: cell-based; details: h4, 24 h, 0.3 µM, dose 100-300 nM
Method in brief: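 H4 neuroglioma cells stably overexpressing human APP751 were transfected with Myc-tagged NΔE Notch, then treated 24 h with 1 or 10 μM modulator, 100 or 300 nM DAPT, or vehicle. Cells harvested 48 h post-transfection. Western blot with anti-Myc detected NΔE and NICD; β-actin served as loading control.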

Q: Which solubility kinetic [1] does the source give for `CCn1nc2c(c1Nc1nc(-c3ccc(-n4cnc(C)c4)c(OC)n3)cs1)CCCC2` here?
A: 4.5 µM (≈ 1.96 µg/mL)

Q: What about the IC50 (Gamma-secretase [2]) of the same compound?
A: 0.06 µM

Q: What about the EC50 (Gamma-secretase [3]) of the same compound?
A: 0.305 µM

Q: And the IC50 (Gamma-secretase [4])?
A: 0.104 µM

Q: And the IC50 (Gamma-secretase [5])?
A: 0.058 µM

Q: What about the Activity [6] of the same compound?
A: inactive

Q: What about the Stabilty [7] of the same compound?
A: 36%

Q: What about the Stabilty [8] of the same compound?
A: 71%

Q: What about the Stabilty [9] of the same compound?
A: 64%

Q: And the IC50 (Cytochrome P450 3A4)?
A: 3.7 µM

Q: What about the IC50 (Cytochrome P450 1A2) of the same compound?
A: > 100 µM

Q: And the IC50 (Cytochrome P450 2C9)?
A: 9 µM

Q: What about the IC50 (Cytochrome P450 2C19) of the same compound?
A: 5.9 µM

Q: What about the IC50 (Cytochrome P450 2D6) of the same compound?
A: > 100 µM

Q: And the IC50 [10]?
A: 8.6 µM

Q: What about the PPB [11] of the same compound?
A: 99.6%

Q: What about the Cmax [12] of the same compound?
A: 824 ng/mL

Q: And the Tmax [13]?
A: 4.98 min

Q: What about the t1/2 [14] of the same compound?
A: 30 min

Q: What about the AUClast [15] of the same compound?
A: 443 ng·h/mL

Q: And the AUC [16]?
A: 463 ng·h/mL

Q: And the Vdss [17]?
A: 1.413 L/kg

Q: And the F [18]?
A: 100%

Q: What about the BPR [19] of the same compound?
A: 0.4

Q: And the Cmax [20]?
A: 705 ng/mL

Q: And the Tmax [21]?
A: 15 min

Q: What about the AUClast [22] of the same compound?
A: 1089 ng·h/mL

Q: And the AUC [23]?
A: 1243 ng·h/mL

Q: What about the F [24] of the same compound?
A: 53.7%

Q: And the BPR [25]?
A: 0.4

Q: And the “inhibition (INH)” value (Gamma-secretase [26])?
A: Not Active

Q: For `C[C@H](NC(=O)Cc1cc(F)cc(F)c1)C(=O)N[C@H](C(=O)OC(C)(C)C)c1ccccc1`, which “inhibition (INH)” value (Gamma-secretase [27]) is on record?
A: Active
